Dynein transport = dynein cargo transport inhibition; 0.47% of 220,000 active; 3617.4 mouse cells, GR-EGFP nuclear translocation imaging; test concentration mostly 20 µM; stimulated with dexamethasone, 1 µM; active compounds read low; z-score, hits read low;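 active = plate z-score of nuclear minus cytoplasmic receptor signal below a set negative limit, without overly bright fluorescence or cell loss, cut at about -3.5 in these data, passing the limit was not always enough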;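 also: z-score of nuclear minus cytoplasmic ring GR-EGFP intensity difference per well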
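medium = tetracycline-free induction medium containing charcoal-stripped FBS | also added = 1.0 µM final dexamethasone stimulus | schedule = 48 h induction, 1 h compound, 30 min dex at 37 °C | technique = fixed, Hoechst-stained cells imaged at 10x for EGFP | measure = GR-EGFP nuclear translocation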
XBP1 UPR activ = adaptive UPR (XBP1) activation | CHO-XBP1 luciferase reporter, IRE1-XBP1 UPR activation, luminescence; percent of tunicamycin response, DMSO as zero | activation, % at 20 µM | 0.33% of 330,000 active | AID 463104;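 active = versus positive control, 20 µM dose yields 30% or more activation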;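 also: 100% = tunicamycin at 10 µg/mL and 0% = DMSO only wells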
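Material: CHO-XBP1 cells stably carrying IRE1-XBP1-driven luciferase reporter | Medium: F12 with 10% serum | Compound dosing: 20 µM single concentration, DMSO 1% | Incubation: Overnight seeding at 37 °C, 6 h compound treatment at 37 °C | Detection: Steady-Glo luminescence read | Read-out basis: % activation of reporter signal versus tunicamycin and DMSO controls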
L major viab = Leishmania major promastigote growth inhibition; 9% of 200,000 active; Leishmania major promastigotes, resazurin fluorescence viability; inhibition, % at 10 µM; AID 1063; in the data active = inhibition above about 50%;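 also: promastigotes grown with compound for 44 hours at 28 °C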
CHOP inhibitor = inhibitors of CHOP induction in ER stress response; inhibition, % at 10 µM; AID 2732; 3.8% of 220,000 active; CHO-K1 CHOP-promoter luciferase, tunicamycin-induced, 15-18 h;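 active = compounds that reduced the stress-induced luciferase reporter signal by more than about 70% of percent inhibition, limit read from the data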;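 also: 0% = tunicamycin plus vehicle and 100% = wells without tunicamycin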
T cruzi inh = blocks replication of Trypanosoma cruzi; 1.4% of 300,000 active; T. cruzi beta-gal in NIH3T3, luminescence, 90 h; inhibition, % (no concentration beside the values); AID 1885;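 active = mean inhibition across valid replicates above about 55%, limit read from the data; inconclusive = mean below that limit but half or more replicates reach it; inactive = mean below it, under half of replicates reach it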;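 also: signal also drops with host cell toxicity which is not excluded here; 0% = plate median of DMSO wells and 100% = zero luminescence signal; higher percent means less beta-gal luminescence so fewer parasites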
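compound dosing = single 50 nL compound addition per well in DMSO | material = NIH/3T3 host cells with β-galactosidase reporter T. cruzi | input = 5,000 host fibroblasts per well | timing = ≥90 h infection period, 3 h prior cell attachment | read-out basis = percent inhibition of parasite-derived β-gal signal | detection = GalScreen β-gal luminescence, detergent lysis, 60 min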
UPR CHOP act = activators of apoptotic arm of unfolded protein response (CHOP). CHO-CHOP luciferase reporter, UPR activation, luminescence; percent of tunicamycin response over DMSO baseline. activation, % at 10 µM. 0.34% of 330,000 active;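 active = at 10 µM dose, activation of 40% or more, normalized to positive control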;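 also: 100% = tunicamycin at 10 µg/mL and 0% = DMSO alone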
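measured by = luciferase luminescence | assay system = CHO-CHOP cells, stable luciferase reporter of PERK-eIF2a-CHOP signalling | amount = 500 reporter cells seeded per well | timing = 6 h compound exposure at 37 °C after overnight seeding | controls = positive tunicamycin 10 µg/mL, negative DMSO alone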
Lmaj promast 1uM = inhibitors of Leishmania major promastigote growth, repeat at 1 uM | shares compounds with L major viab | L. major promastigote growth, resazurin fluorescence, 48 h | inhibition, % at 1 µM | 13% of 1,100 active;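 active = inhibition above about 50% in both repeat tests, limit read from the data; inconclusive = one repeat under the set limit, the other over it; inactive = both repeats under the set limit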
* = called active by the depositor; ? = inconclusive; / = no result shown. This excerpt belongs to a sample that is enriched for hits.

SMILES | Dynein transport | XBP1 UPR activ | L major viab | CHOP inhibitor | T cruzi inh | UPR CHOP act | Lmaj promast 1uM
COC(=O)C(CC(=O)c1ccc(Br)cc1)n1ccnc1 (stereo unspecified) | -3.44 | -0.8 | 78.8* | 6.2 | 40.3 | 2.7 | 26.1
O=C(NCC(=O)N1CCC2(CC1)NCCc1[nH]cnc12)c1ccc2ccccc2c1 | / | -6.8 | / | / | -17.0 | -0.7 | /
c1ccc(C(Cc2nc(-c3ccncc3)no2)c2ccccc2)cc1 | 0.159 | 1.9 | 69.8* | / | 45.4 | 1.6 | 11.0
CC(=O)Nc1ccc(C2=NN(c3ccccc3)C(c3cccs3)C2)cc1 (stereo unspecified) | 0.166 | 2.5 | 66.0* | 42.6 | 16.9 | 6.2 | -5.1
COc1ccc(NC(=O)c2cc(-c3ccccn3)nc3ccccc23)cc1S(=O)(=O)N(C)C | / | -1.5 | / | / | / | 1.5 | /
CC1=Nc2cccc3cccc(c23)N1 | 0.344 | 0.1 | 99.8* | -23.4 | -21.1 | 0.9 | -8.8
CC12CCC(C(=O)N(CCCN3CCN(Cc4ccccc4)CC3)C1=O)C2(C)C (stereo unspecified) | 0.523 | 4.4 | 94.6* | -0.7 | / | -0.2 | 67.7*
O=C(CSc1nc2ccccc2c(=O)n1-c1ccccc1Cl)NC1CCS(=O)(=O)C1 (stereo unspecified) | / | 0.3 | / | / | / | -2.7 | /
FC(F)(F)c1nnc2c(Sc3ccccn3)nc3ccccc3n12 | -1.11 | 9.2 | 94.5* | -16.6 | -25.2 | 5.3 | 13.6
COc1cc(C=O)c(Br)cc1OCC(=O)NCCc1ccccc1 | -0.779 | 0.8 | 4.1 | 6.6 | -0.1 | 0.4 | /
Clc1ccc(-c2nnc(-c3ccco3)nc2N2CCCCC2)cc1 | -0.516 | -2.5 | 64.4* | 42.6 | -6.7 | 3.3 | 25.2
CCN(CC)c1ccc(-c2nn3c(-c4n[nH]c5c4CCC5)nnc3s2)cc1 | 0.51 | 29.8 | 62.0* | / | 40.4 | 1.4 | -7.7
O=C(C1CCN(S(=O)(=O)c2cccc3cccnc23)CC1)N1CCN(c2ccccn2)CC1 | -0.864 | -0.9 | -2.1 | 2.4 | -5.6 | -1.4 | /
NS(=O)(=O)c1ccc(CNC(=S)NCc2ccc(F)cc2)cc1 | / | -2.1 | / | / | 4.2 | -1.5 | /
COc1ccc(C(=O)/C=C/c2ccccc2)c(OC)c1 | -2.34 | 1.6 | 66.1* | -97.5 | -11.3 | 6.9 | 9.7
CC1CCN(S(=O)(=O)c2cc(F)ccc2CN2C(=O)c3cccnc3C2=O)CC1 | / | -2.3 | / | / | -19.8 | -0.1 | /
CCOC(=O)N1CCN(C(=O)CSc2ccc(-c3cccnc3)nn2)CC1 | -0.209 | 2.0 | -1.2 | 5.4 | -1.3 | 1.6 | /
O=[N+]([O-])c1ccc(-c2nc(-c3cccs3)c(-c3cccs3)[nH]2)cc1 | -2.41 | 0.8 | 92.0* | 92.3* | 47.7 | 2.4 | 55.2*
Cc1ccc2nc(/C(C#N)=C\c3ccc(N4CCCCC4)c([N+](=O)[O-])c3)[nH]c2c1 | -0.562 | -0.4 | 97.3* | 79.0* | 72.4* | 6.3 | 4.3
O=C1CCCc2c1cc(-c1ccccc1)n2-c1ccc(O)cc1 | 0.822 | -1.9 | 53.3* | -3.3 | 16.0 | -0.8 | -21.8
CCn1c2ccccc2c2nn(C)c(=N)nc21 | -0.241 | 5.5 | 95.7* | 48.1 | 45.3 | 0.2 | 29.6
COc1ccc(C(CCN(Cc2ccc(OC)c(OC)c2)C(C)=O)C(C)C)cc1 (stereo unspecified) | / | 1.2 | / | / | 1.4 | -1.5 | /
COc1ccc(C(=O)CCN2CCCC(C)C2)cc1 (stereo unspecified) | / | -6.6 | / | / | 10.1 | -1.9 | /
CN1CC(c2ccccn2)C2(SC(=S)N(Cc3ccccc3)C2=O)C12C(=O)Nc1ccccc12 (stereo unspecified) | 0.3 | -0.9 | 100.2* | 53.2 | 15.1 | 0.7 | 14.4
COCCn1c(N)c(C#N)c2nc3ccccc3nc21 | 1.36 | 3.9 | 3.2 | 18.0 | -4.1 | 0.5 | /
SMILES | Dynein transport | XBP1 UPR activ | L major viab | CHOP inhibitor | T cruzi inh | UPR CHOP act | Lmaj promast 1uM
O=C(c1cc2ccccc2o1)N1CCN(S(=O)(=O)c2cccs2)CC1 | 1.09 | -0.9 | 72.1* | 24.2 | -3.7 | 0.9 | -6.2
Cc1ccc(-c2csc(=S)n2CC(=O)OCC(=O)NCc2ccco2)cc1 | 1.09 | -1.4 | 17.7 | -18.1 | -2.1 | -1.3 | /
CC(C)SCc1cc(N2CCCC2)nc(-c2ccccc2)n1 | -0.311 | -0.6 | 15.7 | 46.4 | 30.5 | -0.8 | /
COc1cccc(OCCOCCOc2ccc(C)cc2[N+](=O)[O-])c1 | 0.516 | 9.3 | 3.0 | 15.9 | 0.0 | -0.8 | /
COc1ccc(OCC(=O)OCC(=O)c2ccc(OC)c(F)c2)cc1 | / | -1.3 | / | / | / | -0.2 | /
O=C(Cn1ccc([N+](=O)[O-])n1)Nc1nccs1 | 0.502 | -0.9 | 77.2* | 51.7 | 6.7 | -0.1 | -6.6
CC(=O)Nc1ccc(S(=O)(=O)c2c(N)n(CCN3CCOCC3)c3nc4ccccc4nc23)cc1 | -0.518 | -0.2 | -5.4 | -1.8 | -0.3 | -0.3 | /
O=C(CCNC(=O)c1ccc(Cl)cc1)NCC(c1ccco1)N1CCCC1 (stereo unspecified) | / | 1.3 | / | / | / | -0.3 | /
CCOC(=O)c1ccc2ncc(C(=O)OCC)c(NCc3ccco3)c2c1 | 0.212 | 4.3 | 56.9* | 23.4 | 29.4 | 0.9 | 2.4
CCN1C(=O)NC2=C(C(=O)c3ccccc32)C1c1ccccc1F (stereo unspecified) | 1.31 | -1.1 | 99.8* | 52.7 | 9.7 | 0.3 | 28.7
COc1ccc2c(c1)C(=O)[C@@H](O)[C@H](c1ccc(OC)c(Br)c1)O2 | 0.474 | 2.0 | 98.4* | 23.2 | -19.2 | 4.8 | -58.2
C=CCSc1nc2[nH]ncc2c(=O)[nH]1 | 0.72 | 0.1 | -9.1 | 8.8 | -8.3 | -1.1 | /
C/C(N)=C(/C#N)C(=O)CSc1nnc(Nc2ccccc2)s1 | -0.18 | 2.9 | 54.4* | -21.6 | 14.9 | 6.9 | -15.1
O=C(CN1CCN(Cc2ccccc2)CC1)c1ccc(Br)cc1 | -1.26 | / | 82.2* | 0.2 | / | / | 9.3
CCC(C)NC(=O)CNC(=S)N(Cc1ccccc1)Cc1cccnc1 (stereo unspecified) | 0.53 | -0.1 | 75.4* | 14.8 | 49.9 | -0.1 | -7.1

Screening data as filed in PubChem.
